Our source for the cytotoxicity values is ChEMBL document CHEMBL4513216, “Probing the Open Global Health Chemical Diversity Library for Multistage-Active Starting Points for Next-Generation Antimalarials” (ACS Infect Dis, 2020).

This data set can be described thus: Toxicity liver stage against HepG2, at 10uM. It is filed as cell-based. The arrangement: test concentration 10 uM, cell line HepG2-A16-CD81EGFP. To be noted: human, HepG2-A16-CD81EGFP cells; read-out: INHIBITION
The essentials: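 Uninfected HepG2-A16-CD81EGFP cells, 3 × 10^3 per well, 1536-well, plated on prespotted compound at 10 μM final, parasite-free screening media added to match infected plates; puromycin 10 μM positive, DMSO 0.5% negative; run in parallel with 48 h PbLuc assay at 37 °C, 5% CO2; viability by CellTiter-Glo luminescence, normalized to controls.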
Consider `COCCN1C(=O)CO[C@H]2CN(CCCc3ccccc3)C[C@H]21`, for which the cytotoxicity at 10 µM came out at 52.8%.
`O=C1CSC(c2ccncc2)c2c(n(C3CCOCC3)[nH]c2=O)N1` (stereo unspecified): the cytotoxicity at 10 µM is -19.4%.
`CCOC(=O)NCCC(O)c1ccoc1` (stereo unspecified): the cytotoxicity at 10 µM is -10.5%.
Take `O=C(Cc1ccccc1Cl)Nc1cnn(C2CCOC2)c1` (stereo unspecified): the cytotoxicity at 10 µM was found to be 2.63%.
The figure for `CC(=O)N1CCC2(CCN(CC3CCCCC3)C2)CC1` is 2.05%.
The figure for `CN(C)CCN1C(=O)CCC12CCCN(C(=O)CC1CC1)CC2` (stereo unspecified) is -1.48%; for `CC(C)Nc1ccc2c(c1)C1(CCOCC1)C(=O)N2c1ccsc1` it is 11%.
Turning to `CCN1CCOCC2(CCCN(c3nncs3)C2)C1` (stereo unspecified), the cytotoxicity at 10 µM stood at 8.28%.
Next, `CCc1ccc(C(=O)N2CCCn3nnc(Cn4cccn4)c3C2)cc1`: 7.8%; `N#Cc1cccc(CN2CCC3(CC(C(=O)NCC4CC4)=NO3)C2)c1` (stereo unspecified): 8.73%; `CC(=O)N1CC[C@@H]2O[C@@H](COCC(=O)N3CCCC3)CC[C@@H]21`: -7.73%.
Next, `COc1ncccc1C(=O)N1CC[C@H]2C[C@H](c3ccncn3)O[C@@H]2C1`: 9.4%.
In the case of `CC(C)COc1ccc(C2SCC(=O)Nc3c2c(=O)[nH]n3C(C)C)cc1` (stereo unspecified), the cytotoxicity at 10 µM was 8.74%.
The figure for `COC(=O)C1CCN(C(=O)c2nnc3ccc(Cl)cc3n2)CC1` is 12.3%; for `COCCNC(=O)c1cc(C(C)C)nc(N2CCCCC2)n1` it is 9.04%.
Consider `CC(C)c1cc(C(=O)NCCCN(C)C)nc(N2CCCC2)n1`, for which the cytotoxicity at 10 µM stood at 8.49%.
The figure for `COCC(=O)N[C@@H]1CN(Cc2ccc3c(c2)OCCO3)C[C@H]1O` is -27.1%.
With `Cc1ccc(C(=O)N2Cc3ccccc3OC3(CCOCC3)C2)cn1`, the cytotoxicity at 10 µM was -25.8%.
The figure for `Cc1nc2ccccn2c1CC(=O)N[C@@H]1CC[C@@H](N2CCOCC2)[C@@H]1O` is -1.68%.
As for `Cc1nc(C2CCCN2C(=O)COc2ccccc2)ncc1C(N)=O` (stereo unspecified), the cytotoxicity at 10 µM was -19.1%.
Turning to `Cc1cc(CCC(N)=O)cc(C2CCCN2Cc2cnc(C)nc2)n1` (stereo unspecified), the cytotoxicity at 10 µM is -26.1%.
The figure for `COc1ccccc1CN1CCC(c2nn(CCN)c3nccnc23)C1` (stereo unspecified) is -32.7%; for `COc1ccc(CN(C)[C@@H]2CN(C(=O)c3cccnc3)C[C@H]2O)cc1` it is 10.9%; for `COc1cccc(SCCCn2cnc3c(N)ncnc32)c1` it is 11.7%.
As to `Cn1c(C2CC2)nc2c1CCN(CC(=O)NC1CCCCNC1=O)C2` (stereo unspecified), the cytotoxicity at 10 µM stood at 3.73%.
For the compound `CCC(c1ccccc1)N1CCN(CCO)CC1` (stereo unspecified), the cytotoxicity at 10 µM was -1.19%.
Next, `COCCN1CCN(CC2CCCCO2)CC1` (stereo unspecified): 6.29%; `COC(=O)CC1CN(Cc2ccn(-c3ccc(F)cc3)n2)CCO1` (stereo unspecified): -7.83%.
The figure for `N#Cc1cccnc1NCc1cccnc1N1CCCCC1` is -48.3%; for `COC(=O)C(C)N(Cc1cc(C)on1)C1CC1` (stereo unspecified) it is 0.91%; for `CN(CCCNC(=O)c1ccccc1F)CC(F)(F)F` it is -9.25%.
Next, `CN(Cc1cnn(C)c1)S(=O)(=O)N1CCCC1c1ccco1` (stereo unspecified): -5.78%; `N#CCSCCCN1CCC(C(=O)N2CCCCCC2)CC1`: 5.37%.
With `CC(C)n1cc(CN2CCCN(C(=O)c3ccc[nH]3)CC2)cn1`, the cytotoxicity at 10 µM worked out at 3.59%.
The figure for `O=C(NCCc1cccc(F)c1)c1nc2c(s1)CCCN2C(=O)C1CC1` is -91.4%; for `COC[C@@H]1CCC[C@@]12CN(C(=O)N1CCCC1)CCO2` it is -101%.
Take `c1cc(CN2CC[C@H]3O[C@@H](COCC4CCOCC4)CC[C@H]32)ccn1`: the cytotoxicity at 10 µM was -69.8%.
The figure for `CNC(=O)[C@@]12CCO[C@@H]1CCN(S(=O)(=O)c1ccccc1F)C2` is -71.2%; for `COc1cc(-c2cnnc(NCCSC)n2)cc(OC)c1OC` it is 3.98%.
The figure for `COc1ncccc1-c1cc(C(N)=O)ccn1` is 7.81%; for `O=C(Nc1ccccc1N1CCOC1=O)N1CCSCC1` it is 3.15%; for `COCCN1CCN(Cc2ccc(Cl)cc2)[C@H]2CS(=O)(=O)C[C@H]21` it is -4.01%.
The figure for `CN(C)Cc1ccccc1CN(C)c1ncnc2[nH]ccc12` is 8.11%.
On to `CC(C)N1CCC(CC(=O)NC(C(=O)O)c2cc(F)ccc2F)CC1` (stereo unspecified), for which the cytotoxicity at 10 µM is 1.18%.
Take `CC(=O)c1cc(CN2C[C@@H](NS(=O)(=O)N(C)C)[C@H](C(C)C)C2)cs1`: the cytotoxicity at 10 µM was -7.79%.
Next, `O=C(NCCO)c1coc(Cn2cnc3ccccc32)n1`: -4.48%; `CCNC(=O)C1CCN(c2cc(CC)nc3ccnn23)C1` (stereo unspecified): -8.24%.
Consider `O=C(CCCc1cn[nH]c1)N1C[C@@H](CN2CCCCCC2)[C@@H](CO)C1`, for which the cytotoxicity at 10 µM is 1.52%.
The figure for `CN(Cc1ccccc1)c1ncccc1CNC1CCSCC1` is -2.84%; for `COc1cccc(Cl)c1C(C(=O)O)N(C)Cc1nnc(C)o1` (stereo unspecified) it is -23.4%; for `OC(CNc1nc(C2CCCC2)nc2c1CCNCC2)C(F)(F)F` (stereo unspecified) it is -4.78%.
The figure for `C/C=C(\C)CN1C[C@@H](NC(=O)c2ccc(F)c(F)c2)C[C@H]1C(=O)NCC` is 14%; for `CCc1nnc(CNC(=O)CCN2CCN(c3cccc(C)c3)CC2)s1` it is -1.82%.
The figure for `CN(C)CCN1CC(C(=O)N(C)Cc2cc3cc(F)ccc3[nH]2)CC1=O` (stereo unspecified) is -1.03%; for `Cc1ccc(NC(=O)CNC(C)Cc2ccsc2)cc1F` (stereo unspecified) it is 9.17%.
For `CN1CCCC1CCn1ccnc1-c1nc(-c2ccccc2)no1` (stereo unspecified), the cytotoxicity at 10 µM is -5.35%.
Next, `CSCCNC(=O)c1ccc(OC2CCN(CC(C)(C)C)CC2)c(Cl)c1`: -10.9%.
The figure for `Cc1cc(-c2nn(C)c(Cl)c2CN2Cc3ccccc3C(O)C2)no1` (stereo unspecified) is 4.1%; for `CN1CCC(Oc2ccc(NC(=O)c3ccccc3Br)cc2)CC1` it is -15.6%; for `O=C1CN(c2ccc(CNC(=O)NCCO)cc2)CCN1` it is -2.38%.
In the case of `CCn1cc(CN2CCCN(C(=O)CCn3cc(C)cn3)CC2)cn1`, the cytotoxicity at 10 µM was -2.11%.
The figure for `Cc1ccc(C(=O)NCC(O)c2cccc(F)c2)c(=O)[nH]1` (stereo unspecified) is -2.83%; for `Cc1ccc(C)c(S(=O)(=O)NC(=O)c2ccc(C)[nH]c2=O)c1` it is -1.07%; for `Cc1ccc(C(=O)NCCCNc2ccc(C(F)(F)F)cn2)cc1` it is -2.34%.
For `CCn1ccnc1CN1CCN(CCOc2ccc(C#N)cc2)CC1`, the cytotoxicity at 10 µM is -3.75%.
The figure for `CCc1cnc(CN(C)C2CCN(CC(=O)Nc3nccs3)C2)o1` (stereo unspecified) is -18.7%; for `CN(C(=O)Cc1ccccc1F)C1CCN(c2ccccn2)CC1` it is -0.644%.
The figure for `Cn1cnc2c1CCN(CCS(=O)(=O)c1ccc(Cl)cc1)C2` is -6.67%; for `CC(C)c1cc(NC(=O)CN2CCCC2c2noc(C(C)C)n2)on1` (stereo unspecified) it is -3.84%.
As to `O=C(Cc1ccccc1F)N1CCN(Cc2noc(C3CC3)n2)CC1`, the cytotoxicity at 10 µM was -2.21%.
Next, `COc1ccc(COCC(O)CNC(=O)c2ccc(C)c(F)c2)cc1` (stereo unspecified): -0.584%; `CC(C)CN(C)c1ccc(C(=O)N2CCCC2c2cnn(C)c2)cn1` (stereo unspecified): -6.95%.
The figure for `CC(NC(=O)NCCCO)c1ccc2c(c1)OCCO2` (stereo unspecified) is -2.92%; for `CN1CCOC(CNC(=O)CCCOc2ccccc2F)C1` (stereo unspecified) it is -3.15%; for `CC(C)c1nnc2n1CCN(Cc1csc(CC(=O)N(C)C)n1)C2` it is -15.9%.
Next, `Cc1nc(C)n(CC2CCCN2CCc2cccs2)n1` (stereo unspecified): -3.51%; `CC(C)Oc1ncccc1CNC(=O)N1CCC1c1ccccc1` (stereo unspecified): -4.92%; `CCCOc1ccc(CNC2CCCc3c2cnn3CC)cc1OC` (stereo unspecified): -10.8%.
With `CN(CCCNC(=O)N1CCCC1c1ccsc1)c1ccccn1` (stereo unspecified), the cytotoxicity at 10 µM is -4.53%.
Next, `CN(C(=O)CN1CCOC(Cn2cccn2)C1)c1nccs1` (stereo unspecified): -14.2%; `O=C(N[C@@H]1CN[C@H]2CCCO[C@H]21)c1cnccn1`: 6.38%.
Turning to `CCOc1cc2c(cc1CNC(Cc1cccs1)c1nccs1)OCO2` (stereo unspecified), the cytotoxicity at 10 µM came out at 7.15%.
Next, `CCNC(=O)[C@@H]1CCCN1[C@@H](C(=O)NC)C1CC1`: -2.39%; `Cc1nc2sccn2c1CNC1(c2ccccc2F)CCCC1`: 11.3%; `CCc1ccc(CN(CCCn2ccnc2)Cc2ccc(C)s2)o1`: 3.86%.
For `O=C(c1ccco1)N1CC2(CCNCC2)c2cc(Cl)ccc21`, the cytotoxicity at 10 µM was determined as 0.199%.
Next, `COc1cc2cc(C)c(SCCN3CCCCC3)nc2cc1OC`: -0.883%; `CCOCC1CN(CC2CC2)Cc2nn(C)cc21` (stereo unspecified): -76%; `CC1Cc2cc(-c3cncn3CC(=O)NC(C)(C)C)ccc2N1C` (stereo unspecified): -40.5%.
The figure for `Cc1cccc(C(=O)N2CCC[C@]3(C[C@@H](OCC4CC4)CO3)C2)n1` is -82.9%; for `Cc1cnc(N2CCC[C@@H]3CN(CC(=O)N(C)C)C[C@@H]32)nc1` it is 11.4%; for `CS(=O)(=O)N[C@@H]1CCN(Cc2cccnc2)[C@H]1Cc1ccccc1` it is -74.5%.
With `COCCN1CCC2(CC1)CN(C(=O)c1ccco1)CCO2`, the cytotoxicity at 10 µM is -1.27%.
With `COc1ccc(CN2CCC3(CC2)CCN(CC2CC2)C3=O)cc1`, the cytotoxicity at 10 µM stood at 8.18%.
With `CCC(CC)NC(=O)c1ncn2c1CN(CC)S(=O)(=O)c1ccccc1-2`, the cytotoxicity at 10 µM was -85.1%.
As to `Nc1nc2cn(C3CCCC3)c(=O)c-2c[nH]1`, the cytotoxicity at 10 µM was -14.5%.
